Assay: Toxicity liver stage against HepG2, at 10uM
Format: cell-based
Set-up: test concentration 10 uM, cell line HepG2-A16-CD81EGFP
Settings: human, HepG2-A16-CD81EGFP cells; read-out: INHIBITION
How it was run: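 Uninfected HepG2-A16-CD81EGFP cells, 3 × 10^3 per well, 1536-well, plated on prespotted compound at 10 μM final, parasite-free screening media added to match infected plates; puromycin 10 μM positive, DMSO 0.5% negative; run in parallel with 48 h PbLuc assay at 37 °C, 5% CO2; viability by CellTiter-Glo luminescence, normalized to controls.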

Compound | cytotoxicity at 10 µM [%]
Cc1nn(CCC#N)c(C)c1[C@@H]1C=C[C@@H](NCc2ccc(F)cc2)C1 | 2
CCOC(=O)[C@@H]1[C@H]2CN(C(=O)OC)CCN2C[C@H]1c1ccccc1 | 6.72
COc1ccc(-c2cc(C(=O)Nc3nc[nH]n3)[nH]n2)cc1 | -12.1
COCC(C)(O)CNC(=O)c1cc(-c2cc(OC)ccc2OC)nn1C (configuration not stated) | -6.42
O=C(c1ccnnc1)N1CC2(CCN(c3ncccn3)C2)C1 | 5.62
O=S(=O)(NC1=NCN(CCc2cccs2)CN1)c1ccc(Br)cc1 | -2.35
CCOc1ccc(Cl)cc1CNCCCn1ccnc1 | 1.36
Cn1cc(CN2C[C@@H]3COC[C@]3(COc3ccc(C#N)cn3)C2)cn1 | -11.3
CC(C)c1noc(C2CCN(C(=O)c3cccs3)CC2)n1 | 1.51
Cc1ccnn1CCNC(=O)c1cnc(N(C)C)nc1 | 2.24
c1cncc(CC2CN(c3cccnc3)CCO2)c1 (configuration not stated) | -0.41
CC(C)(C)C(=O)Nc1ccc(Oc2ccsc2C(=O)O)cc1 | 7.26
OC1(CNc2ccc(Br)cn2)CCSCC1 | 5.63
OCCN1CCC(CNCc2cn(-c3ccccc3)nn2)CC1 | 0.03
CN(CC(N)=O)Cc1cc(Cl)cc2cccnc12 | 6.37
O=C(NS(=O)(=O)c1cccc(C(F)(F)F)c1)c1cscn1 | 1.67
Cc1noc(C)c1CS(=O)(=O)CC(=O)NCCc1cccs1 | -1.6
Cc1cc(N(C)C)nc(N2CC(n3cccn3)C2)n1 | -3.24
c1cc(-c2noc(C3CCC3)n2)cc(N2CCCCC2)n1 | -1.39
CSCC(C)(O)CNC(=O)c1cc(F)ccc1Br (configuration not stated) | -5.41
CCC(CC)NC(=O)NCc1ccnc(-n2ccnc2C)c1 | -1.21
c1coc(CNc2nnc(Cc3ccsc3)o2)c1 | -2.28
CC(NC(=O)COC1CCCC1)c1nc(-c2ccccc2)c[nH]1 (configuration not stated) | 4.24
CC(c1ccccn1)N(C)C(=O)NCCn1c(=O)oc2ccccc21 (configuration not stated) | -6.37

Compound | cytotoxicity at 10 µM [%]
O=C(Cc1ccccc1O)Nc1ccc(N2CCCC2)nc1 | 9.31
CC(=O)N(C)Cc1ccc(OCc2cccs2)cc1 | 12.4
Cn1ncnc1NCc1ccc(F)cc1 | 0.361
CC(C)n1cc(CN2CCCN(C(=O)c3nccnc3N)CC2)cn1 | 7.13
CC(Oc1ccccc1C(F)(F)F)C(=O)NCCC(=O)N(C)C (configuration not stated) | -4.25
O=C1O[C@@H]2CN(Cc3ccncc3)C[C@@H]2N1CCCN1CCOCC1 | -6.13
O=C(Cn1ccc(=O)cc1)NCc1ccc2sccc2c1 | 0.592
Cc1nc(CCN)cc(N2CCOc3ccc(Cl)cc3C2)n1 | -0.29
CSCc1ccc(N(C)CC2CCCN(C(C)C)C2)nc1 (configuration not stated) | -128
CCCn1ncnc1C(C)NC(=O)C1CCN(CC(N)=O)CC1 (configuration not stated) | -140
CN(CCc1ccccc1)c1cnn(CC2COCCO2)c(=O)c1 (configuration not stated) | -10.3
O=C(O)[C@@H]1CN(C(=O)NCC2CCCCC2)C[C@H]1c1ccccn1 | 7.15
CCCn1ncc(-c2nc3c(cnn3CC)[nH]2)c1C | 4.05
CN(C)c1ccc(CN2CCC(C(O)Cc3ccccc3)CC2)cn1 (configuration not stated) | -1.29
N#Cc1c(C2CC2)cc(-c2ccc(F)c(F)c2)nc1N | -5.73
O=C(Nc1cc(C(F)(F)F)c[nH]c1=O)N1CCSCC1 | -5.1
Cc1cccc(OCCNC(=O)CN2CCN(C)CC2C)c1 (configuration not stated) | -2.66
CN(Cc1ccc(N(C)C)cc1)C(=O)c1cc2c([nH]c1=O)CCCC2=O | -3.34
Cc1cc(C)n(CC2CCCN2C(=O)Cc2c(C)nn(C)c2C)n1 (configuration not stated) | -13.8
CCN(CC)CC1CN(Cc2nccs2)Cc2nccn2C1 (configuration not stated) | 1.13
O=C(CC1CCCC1)N1CCC2(CCN2Cc2ccc(F)cc2)C1 (configuration not stated) | -5.66
Cc1nnsc1CN1C[C@H]2CC[C@@H](C1)N(Cc1c(C)noc1C)C2=O | -4.56
CCN1C(=O)CCC12CCC(NC(=O)c1cnccn1)CC2 (configuration not stated) | -2.42

Source: ChEMBL document CHEMBL4513216, “Probing the Open Global Health Chemical Diversity Library for Multistage-Active Starting Points for Next-Generation Antimalarials” (ACS Infect Dis, 2020)
